Data reported in ChEMBL document CHEMBL2150901, “Synthesis and biological activity of tricyclic cycloalkylimidazo-, pyrimido- and diazepinopurinediones” (Eur J Med Chem, 2011).
Activity calls are given as the source filed them. No cut-off for these calls is given here.

Assays:
Rattus norvegicus [1] = test: Anticonvulsant activity in Sprague-Dawley albino rat assessed as protection against maximal electroshock-induced seizures at 30 mg/kg, po after 1 hr; assay type: functional, organism-based; set-up: dose 30 mg/kg
In short: (§1)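 Male Sprague-Dawley albino rats (100–150 g), groups of 4. Oral suspension in 0.5% methylcellulose/water. Protection assessed by maximal electroshock or subcutaneous pentylenetetrazole; motor impairment by rotorod. Time points 0.25–4 h. Value is protected (or toxic)/tested animals.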

Adenosine receptor A2a = Adenosine receptor A2a (Homo sapiens, UniProt P29274); test: Antagonist activity human recombinant adenosine A2A receptor expressed in CHO cells assessed as inhibition of NECA-mediated [3H]cAMP accumulation after 15 mins by liquid scintillation counting; assay type: functional, cell-based
In short: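 Stably transfected CHO cells (human A2A), 200,000 cells/well, washed and preincubated 2 h at 37 °C in HBSS (pH 7.3) with 1 U/ml adenosine deaminase. Ro20-1724 (final 40 µM) added for 15 min. NECA dilutions ± a single test concentration in HBSS with 5% DMSO, in triplicate, for 15 min. Hot-lysis; cAMP quantified by [3H]cAMP competition against a standard curve; three separate experiments.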

Mus musculus = test: Neurotoxicity in F1 albino mouse assessed as minimal motor impairment at 300 mg/kg, ip after 4 hrs by rotorod test; assay type: toxicity, organism-based; set-up: dose 300 mg/kg, route intraperitoneal; conditions: in vivo
In short: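 Male albino F-1 mice (18–25 g), groups of 1–5 (rotorod 2–8). Compound given ip as a suspension in 0.5% methylcellulose at 30, 100 and 300 mg/kg. Seizures by maximal electroshock or subcutaneous pentylenetetrazole; neurotoxicity by rotorod. Read at 0.5 and 4 h, with some at 0.25, 1 and 2 h. Value is the minimum active dose, with protected (or toxic)/tested animals.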

Rattus norvegicus [2] = test: Anticonvulsant activity in Sprague-Dawley albino rat assessed as protection against subcutaneous pentylenetetrazole-induced seizures at 50 mg/kg, po after 2 hrs; assay type: functional, organism-based; set-up: dose 50 mg/kg; in short: as §1
Adenosine receptor A1 [3] = target: T1, Adenosine receptor A1 (Homo sapiens, UniProt P30542); test: Displacement of [3H]CCPA from human recombinant adenosine A1 receptor expressed in CHO cells; assay type: cell-based
T1 sequence (P30542 whole entry): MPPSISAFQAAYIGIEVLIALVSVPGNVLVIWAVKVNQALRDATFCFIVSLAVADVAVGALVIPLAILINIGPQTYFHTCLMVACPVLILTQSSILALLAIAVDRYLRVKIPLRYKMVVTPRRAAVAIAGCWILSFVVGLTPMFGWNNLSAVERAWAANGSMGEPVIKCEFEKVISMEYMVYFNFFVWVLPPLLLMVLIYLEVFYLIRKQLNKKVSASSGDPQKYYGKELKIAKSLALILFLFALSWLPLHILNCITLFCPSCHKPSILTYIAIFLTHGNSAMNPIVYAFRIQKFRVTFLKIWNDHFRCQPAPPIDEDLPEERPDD

Rattus norvegicus [4] = test: Anticonvulsant activity in Sprague-Dawley albino rat assessed as protection against subcutaneous pentylenetetrazole-induced seizures at 50 mg/kg, po after 4 hrs; assay type: functional, organism-based; set-up: dose 50 mg/kg; in short: as §1
Rattus norvegicus [5] = test: Anticonvulsant activity in Sprague-Dawley albino rat assessed as protection against maximal electroshock-induced seizures at 30 mg/kg, po after 0.5 hrs; assay type: functional, organism-based; set-up: dose 30 mg/kg; in short: as §1
Rattus norvegicus [6] = test: Anticonvulsant activity in Sprague-Dawley albino rat assessed as protection against subcutaneous pentylenetetrazole-induced seizures at 50 mg/kg, po after 0.25 hrs; assay type: functional, organism-based; set-up: dose 50 mg/kg; in short: as §1
Adenosine receptor A1 [7] = target: T2, Adenosine receptor A1 (Rattus norvegicus, UniProt P25099); test: Displacement of [3H]CCPA from adenosine A1 receptor in rat brain cortical membrane; assay type: cell membranes
T2 sequence (P25099 whole entry): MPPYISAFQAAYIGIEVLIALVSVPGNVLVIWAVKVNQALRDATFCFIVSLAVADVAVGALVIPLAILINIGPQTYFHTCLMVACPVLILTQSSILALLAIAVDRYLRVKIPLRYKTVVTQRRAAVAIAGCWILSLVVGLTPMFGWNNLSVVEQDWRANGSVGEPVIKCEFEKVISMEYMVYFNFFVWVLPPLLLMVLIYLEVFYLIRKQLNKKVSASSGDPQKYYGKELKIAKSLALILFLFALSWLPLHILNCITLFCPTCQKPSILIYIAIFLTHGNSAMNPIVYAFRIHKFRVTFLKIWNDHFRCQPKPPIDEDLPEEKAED

Chain of Adenosine receptor A2a (P29274 whole entry): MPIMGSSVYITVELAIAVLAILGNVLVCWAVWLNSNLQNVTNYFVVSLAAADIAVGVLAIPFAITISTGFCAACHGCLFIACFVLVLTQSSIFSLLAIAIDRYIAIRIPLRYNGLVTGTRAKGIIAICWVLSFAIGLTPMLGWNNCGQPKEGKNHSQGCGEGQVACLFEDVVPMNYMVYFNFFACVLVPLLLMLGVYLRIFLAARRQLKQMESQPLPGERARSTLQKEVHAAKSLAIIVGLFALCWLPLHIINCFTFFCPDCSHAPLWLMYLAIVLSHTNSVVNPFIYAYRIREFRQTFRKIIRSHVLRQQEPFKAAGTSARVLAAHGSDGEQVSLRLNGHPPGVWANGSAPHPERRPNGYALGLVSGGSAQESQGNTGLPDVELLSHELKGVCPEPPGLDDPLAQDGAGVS

Kb (Adenosine receptor A2a): 220 nM
Ki (Adenosine receptor A1 [3]): 7130 nM
Ki (Adenosine receptor A1 [7]): 2390 nM
Structure (SMILES): Cn1c(=O)c2c(nc3n2CCCN3CC2CC2)n(C)c1=O
Activity (Rattus norvegicus [1]): inactive
Activity (Mus musculus): Non-toxic
Activity (Rattus norvegicus [2]): inactive
Activity (Rattus norvegicus [4]): inactive
Activity (Rattus norvegicus [5]): inactive
Activity (Rattus norvegicus [6]): inactive
